Assay results taken from ChEMBL document CHEMBL1142517, “Discovery of an orally bioavailable small molecule inhibitor of prosurvival B-cell lymphoma 2 proteins” (J Med Chem, 2008).

Target: Apoptosis regulator Bcl-2 (Homo sapiens, UniProt P10415)
Assay: Displacement of fluorescein labeled Bax peptide from Bcl2 by fluorescence polarization assay
Conditions: not given

Apoptosis regulator Bcl-2, sequence (P10415 whole entry): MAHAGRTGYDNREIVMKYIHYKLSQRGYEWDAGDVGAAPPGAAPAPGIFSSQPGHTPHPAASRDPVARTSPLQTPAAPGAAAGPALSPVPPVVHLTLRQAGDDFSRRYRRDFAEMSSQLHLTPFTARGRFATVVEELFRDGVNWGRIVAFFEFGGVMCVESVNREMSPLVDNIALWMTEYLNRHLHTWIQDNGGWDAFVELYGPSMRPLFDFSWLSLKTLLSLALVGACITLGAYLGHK

| Structure (SMILES) | Ki [nM] |
| --- | --- |
| O=C(NS(=O)(=O)c1ccc(N[C@H](CCN2CCOCC2)CSc2ccccc2)c([N+](=O)[O-])c1)c1ccc(N2CCN(Cc3ccccc3-c3ccc(Cl)cc3)CC2)cc1 | < 1 |
| CN(C)CC[C@H](CSc1ccccc1)Nc1ccc(S(=O)(=O)NC(=O)c2ccc(N3CCN(Cc4ccccc4-c4ccc(Cl)cc4)CC3)cc2)cc1S(C)(=O)=O | < 1 |
| O=C(NS(=O)(=O)c1ccc(N[C@H](CCN2CCOCC2)CSc2ccccc2)c(S(=O)(=O)C(F)(F)F)c1)c1ccc(N2CCN(CC3=C(c4ccc(Cl)cc4)CCCC3)CC2)cc1 | < 1 |

Second part, the compound after the results:

| Ki [nM] | Structure (SMILES) |
| --- | --- |
| < 1 | CN(C)CC[C@H](CSc1ccccc1)Nc1ccc(S(=O)(=O)NC(=O)c2ccc(N3CCN(Cc4ccccc4-c4ccc(Cl)cc4)CC3)cc2)cc1S(=O)(=O)C(F)(F)F |
| < 1 | CN(C)CC[C@H](CSc1ccccc1)Nc1ccc(S(=O)(=O)NC(=O)c2ccc(N3CCN(Cc4ccccc4-c4ccc(Cl)cc4)CC3)cc2)cc1 |

Tested on: not listed separately
Assay: Cytotoxicity against IL3-dependent mouse FL5.12 cells overexpressing human Bcl-XL assessed as cell viability after 24 hrs by MTS assay in absence of serum
Format: functional, cell-based
Conditions: FL5.12, 24 h
Summary of the method: (§1)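 Mouse FL5.12 cells transfected with Bcl-XL or Bcl-2, deprived of IL-3 (no FBS or WEHI-3B conditioned medium) for 2 days. Then moved to serum-free gelatin medium (3.4 mg/mL bovine gelatin) with serially diluted compound for 24 h. Viability by MTS or CellTiter-Glo. Determinations in duplicate.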

| Structure (SMILES) | EC50 [nM] |
| --- | --- |
| CN(C)CC[C@H](CSc1ccccc1)Nc1ccc(S(=O)(=O)NC(=O)c2ccc(N3CCN(Cc4ccccc4-c4ccc(Cl)cc4)CC3)cc2)cc1S(=O)(=O)C(F)(F)F | 12 |
| CN(C)CC[C@H](CSc1ccccc1)Nc1ccc(S(=O)(=O)NC(=O)c2ccc(N3CCN(Cc4ccccc4-c4ccc(Cl)cc4)CC3)cc2)cc1S(C)(=O)=O | 415 |
| CN(C)CC[C@H](CSc1ccccc1)Nc1ccc(S(=O)(=O)NC(=O)c2ccc(N3CCN(Cc4ccccc4-c4ccc(Cl)cc4)CC3)cc2)cc1 | 15000 |
| O=C(NS(=O)(=O)c1ccc(N[C@H](CCN2CCOCC2)CSc2ccccc2)c(S(=O)(=O)C(F)(F)F)c1)c1ccc(N2CCN(CC3=C(c4ccc(Cl)cc4)CCCC3)CC2)cc1 | 0.7 |

Tested on: not listed separately
Assay: Cytotoxicity against IL3-dependent mouse FL5.12 cells overexpressing human Bcl2 assessed as cell viability after 24 hrs by MTS assay in absence of serum
Format: functional, cell-based
Conditions: FL5.12, 24 h
Summary of the method: as §1

| Structure (SMILES) | EC50 [nM] |
| --- | --- |
| CN(C)CC[C@H](CSc1ccccc1)Nc1ccc(S(=O)(=O)NC(=O)c2ccc(N3CCN(Cc4ccccc4-c4ccc(Cl)cc4)CC3)cc2)cc1S(=O)(=O)C(F)(F)F | 4.7 |
| CN(C)CC[C@H](CSc1ccccc1)Nc1ccc(S(=O)(=O)NC(=O)c2ccc(N3CCN(Cc4ccccc4-c4ccc(Cl)cc4)CC3)cc2)cc1S(C)(=O)=O | 170 |
| CN(C)CC[C@H](CSc1ccccc1)Nc1ccc(S(=O)(=O)NC(=O)c2ccc(N3CCN(Cc4ccccc4-c4ccc(Cl)cc4)CC3)cc2)cc1 | 2700 |
| O=C(NS(=O)(=O)c1ccc(N[C@H](CCN2CCOCC2)CSc2ccccc2)c(S(=O)(=O)C(F)(F)F)c1)c1ccc(N2CCN(CC3=C(c4ccc(Cl)cc4)CCCC3)CC2)cc1 | 1.1 |

Tested on: not listed separately
Assay: Cmax in Sprague-Dawley rat at 5 mg/kg, po
Format: ADME, organism-based
Design: dose 5 mg/kg, route oral
Conditions: in vivo
Summary of the method: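 Rats (Sprague-Dawley) given 5 mg/kg by oral gavage in 10% DMSO/PEG-400, n = 3. Serial heparinized blood samples. Plasma drug level by LC-MS/MS after acetonitrile protein precipitation, quantified by linear regression of peak-area ratio to internal standard. Concentration–time data fitted multiexponentially.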

| Cmax [nM] | Structure (SMILES) |
| --- | --- |
| 200 | O=C(NS(=O)(=O)c1ccc(N[C@H](CCN2CCOCC2)CSc2ccccc2)c([N+](=O)[O-])c1)c1ccc(N2CCN(Cc3ccccc3-c3ccc(Cl)cc3)CC2)cc1 |

Tested on: not listed separately
Assay: AUC in Sprague-Dawley rat at 5 mg/kg, po
Format: ADME, organism-based
Design: dose 5 mg/kg, route oral
Conditions: plasma
Summary of the method: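 Sprague-Dawley rats, single 5 mg/kg oral dose by gavage in 10% DMSO in PEG-400, n = 3. Heparinized blood taken before dosing and at set times. Plasma proteins precipitated with acetonitrile, then LC-MS/MS against spiked plasma standards with an internal standard. AUC by linear trapezoidal rule.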

| AUC [µM·h] | Structure (SMILES) |
| --- | --- |
| 0.83 | CN(C)CC[C@H](CSc1ccccc1)Nc1ccc(S(=O)(=O)NC(=O)c2ccc(N3CCN(Cc4ccccc4-c4ccc(Cl)cc4)CC3)cc2)cc1S(=O)(=O)C(F)(F)F |
| 1.16 | O=C(NS(=O)(=O)c1ccc(N[C@H](CCN2CCOCC2)CSc2ccccc2)c([N+](=O)[O-])c1)c1ccc(N2CCN(Cc3ccccc3-c3ccc(Cl)cc3)CC2)cc1 |
| 3.87 | O=C(NS(=O)(=O)c1ccc(N[C@H](CCN2CCOCC2)CSc2ccccc2)c(S(=O)(=O)C(F)(F)F)c1)c1ccc(N2CCN(CC3=C(c4ccc(Cl)cc4)CCCC3)CC2)cc1 |

Tested on: not listed separately
Assay: Ratio of AUC for Sprague-Dawley rat at 5 mg/kg, po to EC50 for human NCI-H146 cells in presence of 10% human serum
Format: functional
Conditions: not given
Summary of the method: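 The cells were treated for 48 h in medium with 10% human serum, and viability was read by CellTiter-Glo luminescence.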

| Structure (SMILES) | Ratio |
| --- | --- |
| CN(C)CC[C@H](CSc1ccccc1)Nc1ccc(S(=O)(=O)NC(=O)c2ccc(N3CCN(Cc4ccccc4-c4ccc(Cl)cc4)CC3)cc2)cc1S(=O)(=O)C(F)(F)F | 21 |
| O=C(NS(=O)(=O)c1ccc(N[C@H](CCN2CCOCC2)CSc2ccccc2)c([N+](=O)[O-])c1)c1ccc(N2CCN(Cc3ccccc3-c3ccc(Cl)cc3)CC2)cc1 | 1.9 |
| O=C(NS(=O)(=O)c1ccc(N[C@H](CCN2CCOCC2)CSc2ccccc2)c(S(=O)(=O)C(F)(F)F)c1)c1ccc(N2CCN(CC3=C(c4ccc(Cl)cc4)CCCC3)CC2)cc1 | 65.7 |

Tested on: not listed separately
Assay: AUC in Beagle dog at 2.5 mg/kg, iv or po
Format: ADME, organism-based, Canis lupus familiaris
Design: dose 2.5 mg/kg, route oral
Conditions: plasma
Summary of the method: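 Beagle dogs, single 2.5 mg/kg dose in 10% DMSO in PEG-400, n = 3 per route. Intravenous dose given as a slow cephalic-vein bolus; oral dose by gavage followed by 10 mL water. Plasma by LC-MS/MS. AUC by linear trapezoidal rule.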

| AUC [µM·h] | Structure (SMILES) |
| --- | --- |
| 3.8 | O=C(NS(=O)(=O)c1ccc(N[C@H](CCN2CCOCC2)CSc2ccccc2)c(S(=O)(=O)C(F)(F)F)c1)c1ccc(N2CCN(CC3=C(c4ccc(Cl)cc4)CCCC3)CC2)cc1 |

Tested on: not listed separately
Assay: AUC in cynomolgus monkey at 2.5 mg/kg, po
Format: ADME, organism-based, Macaca fascicularis
Design: dose 2.5 mg/kg, route oral
Conditions: plasma
Summary of the method: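 Cynomolgus monkeys, single 2.5 mg/kg oral dose in 10% DMSO in PEG-400 by gastric intubation followed by 5 mL water, n = 3. Serial heparinized plasma assayed by LC-MS/MS. AUC by linear trapezoidal rule.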

| AUC [µM·h] | Structure (SMILES) |
| --- | --- |
| 1.9 | O=C(NS(=O)(=O)c1ccc(N[C@H](CCN2CCOCC2)CSc2ccccc2)c(S(=O)(=O)C(F)(F)F)c1)c1ccc(N2CCN(CC3=C(c4ccc(Cl)cc4)CCCC3)CC2)cc1 |

Tested on: not listed separately
Assay: AUC in CD1 mouse at 50 mg/kg, po
Format: ADME, organism-based
Design: dose 50 mg/kg, route oral
Conditions: plasma
Summary of the method: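 CD-1 mice, single 50 mg/kg oral gavage in 2% DMSO/5% Tween-80/20% propylene glycol/73% D5W, n = 27. Groups of three euthanized by CO2 at set times and blood taken by cardiac puncture. Plasma by LC-MS/MS. AUC by linear trapezoidal rule.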

| AUC [µM·h] | Structure (SMILES) |
| --- | --- |
| 25.2 | O=C(NS(=O)(=O)c1ccc(N[C@H](CCN2CCOCC2)CSc2ccccc2)c(S(=O)(=O)C(F)(F)F)c1)c1ccc(N2CCN(CC3=C(c4ccc(Cl)cc4)CCCC3)CC2)cc1 |

Tested on: not listed separately
Assay: Cytotoxicity against human NCI-H146 cells assessed as cell viability after 48 hrs in presence of 10% human serum
Format: functional, cell-based
Conditions: NCI-H146, 48 h
Summary of the method: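 NCI-H146 SCLC cells maintained in RPMI 1640 with 10% FBS at 37 °C, 5% CO2. Treated for 48 h in medium with 10% human serum. Viability by CellTiter-Glo luminescence. Values from duplicate runs.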

| Structure (SMILES) | EC50 [nM] |
| --- | --- |
| CN(C)CC[C@H](CSc1ccccc1)Nc1ccc(S(=O)(=O)NC(=O)c2ccc(N3CCN(Cc4ccccc4-c4ccc(Cl)cc4)CC3)cc2)cc1S(=O)(=O)C(F)(F)F | 39.4 |
| O=C(NS(=O)(=O)c1ccc(N[C@H](CCN2CCOCC2)CSc2ccccc2)c([N+](=O)[O-])c1)c1ccc(N2CCN(Cc3ccccc3-c3ccc(Cl)cc3)CC2)cc1 | 610 |
| CN(C)CC[C@H](CSc1ccccc1)Nc1ccc(S(=O)(=O)NC(=O)c2ccc(N3CCN(Cc4ccccc4-c4ccc(Cl)cc4)CC3)cc2)cc1S(C)(=O)=O | 3490 |
| CN(C)CC[C@H](CSc1ccccc1)Nc1ccc(S(=O)(=O)NC(=O)c2ccc(N3CCN(Cc4ccccc4-c4ccc(Cl)cc4)CC3)cc2)cc1 | 78700 |
| O=C(NS(=O)(=O)c1ccc(N[C@H](CCN2CCOCC2)CSc2ccccc2)c(S(=O)(=O)C(F)(F)F)c1)c1ccc(N2CCN(CC3=C(c4ccc(Cl)cc4)CCCC3)CC2)cc1 | 58.9 |

Tested on: not listed separately
Assay: Oral bioavailability in Sprague-Dawley rat at 5 mg/kg
Format: ADME, organism-based
Conditions: in vivo

| bioavailability [%] | Structure (SMILES) |
| --- | --- |
| 16 | O=C(NS(=O)(=O)c1ccc(N[C@H](CCN2CCOCC2)CSc2ccccc2)c([N+](=O)[O-])c1)c1ccc(N2CCN(Cc3ccccc3-c3ccc(Cl)cc3)CC2)cc1 |
